Laboratory results: ChEMBL document CHEMBL4196166 (J Med Chem, 2018)
The source made the active and inactive calls. The calls are words filed in the database; no cut-off is given here.

How the values were obtained:
[1] = target: T1, Urokinase-type plasminogen activator (Homo sapiens, UniProt P00749); experiment: Inhibition of human kidney uPA using Z-Gly-Gly-Arg-AMC as substrate measured over 15 mins by fluorescence assay
[2] = target: T2, Epithelial sodium channel subunit alpha (Homo sapiens, UniProt P37088); experiment: Inhibition of S-3969-stimulated recombinant human ENaC alpha subunit expressed in HEK293 cells at 10 uM preincubated for 5 mins followed by S-3969 stimulation by FLIPR assay; assay type: cell-based; conditions: hek293, 10 µM
T2 sequence (P37088 whole entry): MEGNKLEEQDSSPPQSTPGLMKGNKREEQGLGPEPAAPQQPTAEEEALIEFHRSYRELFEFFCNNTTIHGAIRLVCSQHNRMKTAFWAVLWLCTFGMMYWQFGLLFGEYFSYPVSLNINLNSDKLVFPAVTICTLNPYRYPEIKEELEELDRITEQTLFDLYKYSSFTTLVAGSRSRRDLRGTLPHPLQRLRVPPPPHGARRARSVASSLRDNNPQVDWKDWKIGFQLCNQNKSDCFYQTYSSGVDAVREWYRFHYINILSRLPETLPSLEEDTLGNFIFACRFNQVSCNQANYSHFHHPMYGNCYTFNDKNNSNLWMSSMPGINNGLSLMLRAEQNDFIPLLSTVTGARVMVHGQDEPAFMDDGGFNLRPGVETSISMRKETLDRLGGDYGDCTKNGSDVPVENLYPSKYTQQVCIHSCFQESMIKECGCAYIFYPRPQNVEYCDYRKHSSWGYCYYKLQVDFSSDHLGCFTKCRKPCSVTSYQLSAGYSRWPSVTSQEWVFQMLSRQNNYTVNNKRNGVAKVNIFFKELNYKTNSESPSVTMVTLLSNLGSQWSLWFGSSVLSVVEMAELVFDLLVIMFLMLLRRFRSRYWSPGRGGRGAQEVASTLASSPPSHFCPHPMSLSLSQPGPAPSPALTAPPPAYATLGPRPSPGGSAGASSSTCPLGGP
Outline: (§1)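 HEK-293 cells transfected with human ENaC α, β and γ cDNA together, plated at 20 000 cells/well, incubated overnight at 37 °C. Loaded with membrane-potential red dye for 30 min at 37 °C. Compound preincubated 5 min in HEPES-buffered salt solution (pH 7.4, 0.3% DMSO), then stimulated with 1 µM S-3969, read on FLIPR. Signal normalized to agonist alone (100%) and agonist plus 30 µM benzamil (0%). n = 4 wells.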

[3] = target: T1, Urokinase-type plasminogen activator; experiment: Inhibition of human kidney uPA after 30 mins by gel-based ABPP assay
[4] = target: T3, Epithelial sodium channel subunit gamma (Homo sapiens, UniProt P51170); experiment: Inhibition of S-3969-stimulated recombinant human ENaC gamma subunit expressed in HEK293 cells at 10 uM preincubated for 5 mins followed by S-3969 stimulation by FLIPR assay; assay type: cell-based; conditions: hek293, 10 µM; outline: as §1
T3 sequence (P51170 whole entry): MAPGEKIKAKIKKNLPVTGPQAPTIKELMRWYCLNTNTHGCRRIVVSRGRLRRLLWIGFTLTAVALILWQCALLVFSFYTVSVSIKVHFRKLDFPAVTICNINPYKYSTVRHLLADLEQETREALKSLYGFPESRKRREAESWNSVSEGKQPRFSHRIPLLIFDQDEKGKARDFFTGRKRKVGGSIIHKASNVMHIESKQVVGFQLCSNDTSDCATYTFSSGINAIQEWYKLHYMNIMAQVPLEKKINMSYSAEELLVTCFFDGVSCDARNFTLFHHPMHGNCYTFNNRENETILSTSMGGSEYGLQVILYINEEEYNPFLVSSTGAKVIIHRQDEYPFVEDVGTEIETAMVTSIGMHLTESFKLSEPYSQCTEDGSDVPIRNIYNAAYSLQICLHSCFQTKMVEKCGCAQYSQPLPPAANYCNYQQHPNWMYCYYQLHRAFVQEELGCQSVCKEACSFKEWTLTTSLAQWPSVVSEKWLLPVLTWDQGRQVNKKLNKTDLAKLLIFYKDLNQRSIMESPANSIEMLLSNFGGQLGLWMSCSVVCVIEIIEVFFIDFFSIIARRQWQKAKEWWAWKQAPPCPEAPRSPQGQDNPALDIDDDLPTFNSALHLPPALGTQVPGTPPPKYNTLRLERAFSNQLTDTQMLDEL

[5] = target: T4, Epithelial sodium channel subunit beta (Homo sapiens, UniProt P51168); experiment: Inhibition of S-3969-stimulated recombinant human ENaC beta subunit expressed in HEK293 cells at 10 uM preincubated for 5 mins followed by S-3969 stimulation by FLIPR assay; assay type: cell-based; conditions: hek293, 10 µM; outline: as §1
T4 sequence (P51168 whole entry): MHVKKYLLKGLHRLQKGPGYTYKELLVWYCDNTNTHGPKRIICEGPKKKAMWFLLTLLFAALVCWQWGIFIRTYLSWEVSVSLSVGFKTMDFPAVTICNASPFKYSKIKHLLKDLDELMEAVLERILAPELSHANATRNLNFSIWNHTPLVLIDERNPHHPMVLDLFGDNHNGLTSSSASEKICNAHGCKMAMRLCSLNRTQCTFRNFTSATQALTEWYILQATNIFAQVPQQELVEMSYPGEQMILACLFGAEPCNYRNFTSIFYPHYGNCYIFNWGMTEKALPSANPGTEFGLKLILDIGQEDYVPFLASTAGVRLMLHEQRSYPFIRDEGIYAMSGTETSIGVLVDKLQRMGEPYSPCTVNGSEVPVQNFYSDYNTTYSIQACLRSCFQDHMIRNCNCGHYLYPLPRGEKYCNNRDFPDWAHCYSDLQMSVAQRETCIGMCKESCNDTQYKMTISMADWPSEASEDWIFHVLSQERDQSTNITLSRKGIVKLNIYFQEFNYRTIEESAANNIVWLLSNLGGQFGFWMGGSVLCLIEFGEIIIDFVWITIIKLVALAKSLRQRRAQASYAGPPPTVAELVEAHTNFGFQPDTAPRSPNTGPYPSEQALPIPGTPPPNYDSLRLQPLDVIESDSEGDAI

[6] = target: Trypsin (Homo sapiens, UniProt P07477+P07478+P35030); experiment: Inhibition of trypsin (unknown origin) at 10 nM to 33.3 uM after 30 mins by gel-based ABPP assay; assay type: protein assay
[7] = test system: HT-1080; experiment: Cytotoxicity against human HT1080 cells assessed as reduction in cell viability after 48 hrs by CellTiter 96 Aqueous One solution cell proliferation assay; assay type: functional, cell-based; conditions: HT-1080, 48 h
Outline: (§2)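 Cells grown in DMEM high glucose with 10% heat-inactivated FCS, seeded at 5000/well and left 18 h. Compounds added at 1 nM–100 µM final (0.2% vehicle), n = 4 wells per concentration, with colour blanks. After 48 h, MTS reagent added for 2 h and A490 read. IC50 from a variable-slope sigmoidal fit.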

[8] = test system: MDA-MB-231; experiment: Cytotoxicity against human MDA-MB-231 cells assessed as reduction in cell viability after 48 hrs by CellTiter 96 Aqueous One solution cell proliferation assay; assay type: functional, cell-based; conditions: MDA-MB-231, 48 h; outline: as §2
[9] = test system: HepG2; experiment: Cytotoxicity against human HepG2 cells assessed as reduction in cell viability after 48 hrs by CellTiter 96 Aqueous One solution cell proliferation assay; assay type: functional, cell-based; conditions: HepG2, 48 h; outline: as §2
[10] = test system: HEK293; experiment: Cytotoxicity against HEK293 cells assessed as reduction in cell viability after 48 hrs by CellTiter 96 Aqueous One solution cell proliferation assay; assay type: cell-based; conditions: Homo sapiens, HEK293, 48 h; outline: as §2
[11] = target: Coagulation factor X (Homo sapiens, UniProt P00742); experiment: Inhibition of factor 10a (unknown origin) using chromogenic H-D-Ile-L-Pro-L-Arg-p-nitoraniline as substrate by fluorescence assay
Coagulation factor X, sequence (P00742 41-179 limits assumed): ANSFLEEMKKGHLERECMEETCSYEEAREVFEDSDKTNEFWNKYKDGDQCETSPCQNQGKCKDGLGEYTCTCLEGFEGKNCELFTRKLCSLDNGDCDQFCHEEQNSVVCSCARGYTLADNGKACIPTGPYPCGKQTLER
Coagulation factor X, sequence (P00742 235-488 limits assumed): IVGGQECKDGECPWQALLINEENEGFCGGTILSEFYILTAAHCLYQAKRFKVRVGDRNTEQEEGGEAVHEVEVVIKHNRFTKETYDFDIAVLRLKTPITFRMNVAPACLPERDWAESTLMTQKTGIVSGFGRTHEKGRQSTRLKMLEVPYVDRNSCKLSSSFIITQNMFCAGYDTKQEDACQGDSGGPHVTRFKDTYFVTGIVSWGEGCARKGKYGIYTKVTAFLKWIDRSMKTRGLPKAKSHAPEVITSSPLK

[12] = target: Coagulation factor XI (Homo sapiens, UniProt P03951); experiment: Inhibition of factor 11a (unknown origin) using chromogenic L-pyroGlu-L-Pro-L-Arg-p-nitroaniline as substrate by […]
Coagulation factor XI, sequence (P03951 19-387 limits assumed): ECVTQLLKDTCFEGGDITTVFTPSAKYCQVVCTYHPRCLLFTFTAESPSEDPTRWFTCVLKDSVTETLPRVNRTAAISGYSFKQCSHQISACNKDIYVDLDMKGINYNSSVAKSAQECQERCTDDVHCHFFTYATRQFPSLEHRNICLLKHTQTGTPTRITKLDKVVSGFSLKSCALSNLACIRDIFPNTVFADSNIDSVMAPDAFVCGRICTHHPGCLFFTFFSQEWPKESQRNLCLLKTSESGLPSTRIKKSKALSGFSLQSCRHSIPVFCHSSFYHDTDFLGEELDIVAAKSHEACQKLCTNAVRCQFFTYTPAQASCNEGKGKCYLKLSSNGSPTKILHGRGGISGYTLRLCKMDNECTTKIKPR
Coagulation factor XI, sequence (P03951 388-625 limits assumed): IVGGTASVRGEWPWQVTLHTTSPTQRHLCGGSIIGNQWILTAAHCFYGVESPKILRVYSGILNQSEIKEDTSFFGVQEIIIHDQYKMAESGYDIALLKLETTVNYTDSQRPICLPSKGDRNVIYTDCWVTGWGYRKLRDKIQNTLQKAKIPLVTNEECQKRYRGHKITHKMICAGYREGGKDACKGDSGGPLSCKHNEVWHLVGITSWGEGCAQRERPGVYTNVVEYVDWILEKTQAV

[13] = target: T1, Urokinase-type plasminogen activator; experiment: Inhibition of human kidney uPA using chromogenic H-D-Ile-L-Pro-L-Arg-p-nitoraniline as substrate by fluorescence assay
Outline: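 Enzyme was uPA from human kidney cells at 10 nM final. […] Absorbance change at 405 nm gave initial rates. IC50 from a sigmoidal fit of % residual activity vs log concentration.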

[14] = target: Plasma kallikrein (Homo sapiens, UniProt P03952); experiment: Inhibition of human plasma kallikrein using chromogenic L-pyroGlu-L-Pro-L-Arg-p-nitroaniline as substrate by fluorescence assay
Plasma kallikrein, sequence (P03952 20-390 limits assumed): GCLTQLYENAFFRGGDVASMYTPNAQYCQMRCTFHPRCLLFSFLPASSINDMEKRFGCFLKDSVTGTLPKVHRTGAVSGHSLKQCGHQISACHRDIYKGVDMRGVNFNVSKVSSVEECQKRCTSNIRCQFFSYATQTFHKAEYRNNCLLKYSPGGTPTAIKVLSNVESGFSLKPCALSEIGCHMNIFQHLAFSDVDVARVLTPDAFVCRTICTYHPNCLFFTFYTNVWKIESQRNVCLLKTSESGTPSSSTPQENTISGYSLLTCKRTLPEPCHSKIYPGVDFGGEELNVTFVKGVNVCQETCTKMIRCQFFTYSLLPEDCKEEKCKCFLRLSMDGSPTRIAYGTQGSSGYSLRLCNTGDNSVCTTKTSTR
Plasma kallikrein, sequence (P03952 391-638 limits assumed): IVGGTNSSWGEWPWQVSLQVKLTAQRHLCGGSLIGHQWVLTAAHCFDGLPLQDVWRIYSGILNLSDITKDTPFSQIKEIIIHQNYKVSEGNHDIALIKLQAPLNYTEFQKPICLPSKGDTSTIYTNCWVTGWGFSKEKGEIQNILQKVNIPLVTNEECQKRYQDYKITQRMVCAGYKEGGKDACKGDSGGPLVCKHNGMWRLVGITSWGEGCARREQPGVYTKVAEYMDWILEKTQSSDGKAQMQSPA

[15] = target: Plasminogen (Homo sapiens, UniProt P00747); experiment: Inhibition of plasmin (unknown origin) using chromogenic H-D-Ile-L-Pro-L-Arg-p-nitoraniline as substrate by […]
Plasminogen, sequence (P00747 97-580 limits assumed): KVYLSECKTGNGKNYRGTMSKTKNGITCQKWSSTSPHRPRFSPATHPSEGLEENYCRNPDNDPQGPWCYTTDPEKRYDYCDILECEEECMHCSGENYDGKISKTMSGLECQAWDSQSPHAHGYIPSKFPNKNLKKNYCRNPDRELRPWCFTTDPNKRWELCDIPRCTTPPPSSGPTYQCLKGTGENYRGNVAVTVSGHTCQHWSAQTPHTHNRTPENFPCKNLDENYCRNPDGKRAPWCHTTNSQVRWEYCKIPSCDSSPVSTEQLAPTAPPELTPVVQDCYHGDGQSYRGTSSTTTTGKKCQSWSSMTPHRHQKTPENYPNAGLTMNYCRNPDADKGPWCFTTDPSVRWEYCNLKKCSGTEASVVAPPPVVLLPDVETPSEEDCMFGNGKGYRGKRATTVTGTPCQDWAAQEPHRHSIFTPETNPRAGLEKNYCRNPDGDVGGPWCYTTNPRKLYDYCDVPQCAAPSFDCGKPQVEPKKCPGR
Plasminogen, sequence (P00747 581-810 limits assumed): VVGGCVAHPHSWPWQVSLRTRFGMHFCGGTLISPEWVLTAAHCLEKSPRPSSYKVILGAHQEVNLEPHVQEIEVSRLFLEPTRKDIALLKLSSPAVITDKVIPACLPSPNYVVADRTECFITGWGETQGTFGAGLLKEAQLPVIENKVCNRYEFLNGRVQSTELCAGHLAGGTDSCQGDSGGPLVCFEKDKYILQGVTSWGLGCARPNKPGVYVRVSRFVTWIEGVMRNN

[16] = target: Vitamin K-dependent protein C (Homo sapiens, UniProt P04070); experiment: Inhibition of activated protein C (unknown origin) using chromogenic L-pyroGlu-L-Pro-L-Arg-p-nitroaniline as substrate by fluorescence assay
Vitamin K-dependent protein C, sequence (P04070 43-197 limits assumed): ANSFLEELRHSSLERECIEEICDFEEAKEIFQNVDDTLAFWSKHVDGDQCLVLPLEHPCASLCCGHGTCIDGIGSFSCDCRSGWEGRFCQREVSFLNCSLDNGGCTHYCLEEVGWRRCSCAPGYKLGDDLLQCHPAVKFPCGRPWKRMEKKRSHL
Vitamin K-dependent protein C, sequence (P04070 212-461 limits assumed): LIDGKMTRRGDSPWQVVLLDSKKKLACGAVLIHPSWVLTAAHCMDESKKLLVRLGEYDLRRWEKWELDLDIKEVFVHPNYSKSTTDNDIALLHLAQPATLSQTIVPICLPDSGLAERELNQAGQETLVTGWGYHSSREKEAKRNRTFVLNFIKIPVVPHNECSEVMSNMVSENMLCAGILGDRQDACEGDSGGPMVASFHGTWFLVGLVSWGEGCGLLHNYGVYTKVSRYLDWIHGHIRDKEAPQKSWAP

[17] = target: Prothrombin (Homo sapiens, UniProt P00734); experiment: Inhibition of thrombin (unknown origin) using chromogenic H-D-Ile-L-Pro-L-Arg-p-nitoraniline as substrate by […]
[18] = target: Tissue-type plasminogen activator (Homo sapiens, UniProt P00750); experiment: Inhibition of tPA (unknown origin) using chromogenic H-D-Ile-L-Pro-L-Arg-p-nitoraniline as substrate by […]
Tissue-type plasminogen activator, sequence (P00750 whole entry): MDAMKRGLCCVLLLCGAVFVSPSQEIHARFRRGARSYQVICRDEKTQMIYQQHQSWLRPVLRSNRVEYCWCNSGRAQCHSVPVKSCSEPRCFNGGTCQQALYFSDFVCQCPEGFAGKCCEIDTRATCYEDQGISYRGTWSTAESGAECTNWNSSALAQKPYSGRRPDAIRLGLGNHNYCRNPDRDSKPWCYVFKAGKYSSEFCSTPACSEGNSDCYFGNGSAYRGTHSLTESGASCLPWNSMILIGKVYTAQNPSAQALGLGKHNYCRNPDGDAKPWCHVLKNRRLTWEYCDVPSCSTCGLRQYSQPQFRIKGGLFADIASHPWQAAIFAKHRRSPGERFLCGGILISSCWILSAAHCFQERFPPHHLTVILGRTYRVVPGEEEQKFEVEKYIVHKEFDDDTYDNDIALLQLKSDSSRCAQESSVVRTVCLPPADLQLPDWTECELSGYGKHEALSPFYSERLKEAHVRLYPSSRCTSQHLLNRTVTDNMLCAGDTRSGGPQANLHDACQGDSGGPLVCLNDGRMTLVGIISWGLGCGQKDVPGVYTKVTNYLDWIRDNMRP

## COc1ccc(-c2nc(C(=O)NC(=N)N)c(N)nc2N2CCCCCC2)c(OC)n1
[1]
  Ki: 884 nM

## N=C(N)NC(=O)c1nc(-c2ccc3c(c2)OCO3)c(N2CCCCCC2)nc1N
[1]
  Ki: 934 nM

## N=C(N)NC(=O)c1nc(-c2cncnc2)c(N2CCCCCC2)nc1N
[2]
  inhibition (INH): Not Active
[3]
  inhibition: Active
[1]
  Ki: 108 nM
[4]
  inhibition (INH): Not Active
[5]
  inhibition (INH): Not Active
[6]
  inhibition: Active
[7]
  IC50: 37100 nM
[8]
  IC50: > 100000 nM
[9]
  IC50: > 100000 nM
[10]
  IC50: > 100000 nM

## N=C(N)NC(=O)c1nc(-c2cccnc2F)c(N2CCCCCC2)nc1N
[1]
  Ki: 1780 nM

## N=C(N)NC(=O)c1nc(-c2cc3ccccc3[nH]2)c(N2CCCCCC2)nc1N
[2]
  inhibition (INH): Not Active
[1]
  Ki: 5670 nM
[4]
  inhibition (INH): Not Active
[5]
  inhibition (INH): Not Active

## Cn1cc(-c2nc(C(=O)NC(=N)N)c(N)nc2N2CCCCCC2)cn1
[1]
  Ki: 508 nM

## COc1ccc(-c2nc(C(=O)NC(=N)N)c(N)nc2N2CCCCCC2)c(OC)c1
[1]
  Ki: 2200 nM

## N=C(N)NC(=O)c1nc(Nc2ncccn2)c(N2CCCCCC2)nc1N
[1]
  Ki: 228 nM

## COc1cc(OC)cc(-c2nc(C(=O)NC(=N)N)c(N)nc2N2CCCCCC2)c1
[1]
  Ki: 1320 nM

## N=C(N)NC(=O)c1nc(-c2cccs2)c(N2CCCCCC2)nc1N
[1]
  Ki: 2420 nM

## N=C(N)NC(=O)c1nc(-c2cc3c(F)cccc3o2)c(N2CCCCCC2)nc1N
[11]
  IC50: > 50000 nM
[1]
  Ki: 88 nM
[12]
  IC50: 23300 nM
[13]
  IC50: 430 nM
[14]
  IC50: 16700 nM
[15]
  IC50: > 20000 nM
[16]
  IC50: > 50000 nM
[7]
  IC50: 2100 nM
[8]
  IC50: 3200 nM
[9]
  IC50: 68400 nM
[17]
  IC50: > 20000 nM
[10]
  IC50: 12000 nM
[18]
  IC50: > 20000 nM

## COc1ncc(-c2nc(C(=O)NC(=N)N)c(N)nc2N2CCCCCC2)c(OC)n1
[1]
  Ki: 42 nM

## CSc1ccc(-c2nc(C(=O)NC(=N)N)c(N)nc2N2CCCCCC2)cc1
[1]
  Ki: 16400 nM

## N=C(N)NC(=O)c1nc(-c2ccc(C(F)(F)F)cc2)c(N2CCCCCC2)nc1N
[2]
  inhibition (INH): Not Active
[1]
  Ki: 4260 nM
[4]
  inhibition (INH): Not Active
[5]
  inhibition (INH): Not Active

## CC(C)Nc1ncc(-c2nc(C(=O)NC(=N)N)c(N)nc2N2CCCCCC2)cn1
[1]
  Ki: 42 nM

## N=C(N)NC(=O)c1nc(-c2cnc(NCCO)nc2)c(N2CCCCCC2)nc1N
[1]
  Ki: 41 nM

## N=C(N)NC(=O)c1nc(-c2cnc(N)nc2)c(N2CCCCCC2)nc1N
[1]
  Ki: 21 nM

## N=C(N)NC(=O)c1nc(-c2ccsc2)c(N2CCCCCC2)nc1N
[1]
  Ki: 1030 nM

## N=C(N)NC(=O)c1nc(-c2cncc3ccccc23)c(N2CCCCCC2)nc1N
[1]
  Ki: 3540 nM

## N=C(N)NC(=O)c1nc(-c2ccoc2)c(N2CCCCCC2)nc1N
[1]
  Ki: 166 nM

## N=C(N)NC(=O)c1nc(-c2cnn(CCN3CCOCC3)c2)c(N2CCCCCC2)nc1N
[1]
  Ki: 658 nM

## N=C(N)NC(=O)c1nc(-c2ccccc2)c(N2CCCCCC2)nc1N
[1]
  Ki: 5020 nM

## CNc1ncc(-c2nc(C(=O)NC(=N)N)c(N)nc2N2CCCCCC2)cn1
[1]
  Ki: 43 nM

## N=C(N)NC(=O)c1nc(-c2cc3ccccc3s2)c(N2CCCCCC2)nc1N
[1]
  Ki: 3310 nM

## COc1cc(-c2nc(C(=O)NC(=N)N)c(N)nc2N2CCCCCC2)c(OC)nn1
[1]
  Ki: 315 nM

## N=C(N)NC(=O)c1nc(-c2ccco2)c(N2CCCCCC2)nc1N
[1]
  Ki: 156 nM
